From ChEMBL document CHEMBL1255483, “Intra- and extracellular activities of dicloxacillin against Staphylococcus aureus in vivo and in vitro” (Antimicrob Agents Chemother, 2010)
≈ marks a conversion by molar mass, not a printed value. Calls of active or inactive are those of the source. The calls are words filed in the database; no cut-off is given here.

Assays:
[1] = fT>MIC in Staphylococcus aureus E19977 infected NMRI mouse at 80 mg/kg administered every 8 hrs; assay type: functional
How it was run: (§1)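 Calculated percentage of 24 h at steady state that free plasma DCX exceeds the strain MIC (microdilution, pH 7.4). Concentrations were simulated from single subcutaneous dose plasma curves in NMRI mice (S. lutea bioassay), adjusted with a square-root model of concentration-dependent free fraction from ultrafiltration. The regimen was dosed subcutaneously in mice infected intraperitoneally with 10^7.4 CFU, and peritoneal CFU were read after 24 h of therapy.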

Staphylococcus aureus [2] = assay: Bacteriostatic activity against Staphylococcus aureus ATCC 25923 infected in human THP-1 cells after 24 hrs; assay type: functional
How it was run: (§2)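 Human THP-1 macrophages were infected with opsonized S. aureus at 4 bacteria per macrophage for 45 min. Non-phagocytized bacteria were removed by washing and a brief incubation in PBS with gentamicin 50 mg/liter. Cells were then incubated up to 24 h with DCX over a wide range of extracellular concentrations. The read-out was Δlog CFU per mg cell protein versus time zero (n = 3), with sigmoidal fitting and Cstatic by interpolation.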

Staphylococcus aureus [3] = assay: Bacteriostatic activity against Staphylococcus aureus ATCC 25923 infected in human THP-1 cells at MIC after 5 hrs; assay type: functional, organism-based; how it was run: as §2
Staphylococcus aureus [4] = assay: Bactericidal activity against Staphylococcus aureus ATCC 25923 assessed as log reduction in bacterial count at 10 times MIC after 24 hrs by time-kill assay; assay type: functional
How it was run: (§3)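 Broth time-kill: MSSA at 10⁶ CFU/ml exposed to a wide range of dicloxacillin concentrations. CFU counted after 5 and 24 h and expressed as change in log₁₀ CFU/ml from time zero. Multiples refer to the MIC by CLSI microdilution at pH 7.4. n = 3.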

Staphylococcus aureus [5] = assay: Bactericidal activity against Staphylococcus aureus E19977 assessed as log reduction in bacterial count at MIC after 5 hrs by time-kill assay; assay type: functional; how it was run: as §3
Staphylococcus aureus [6] = assay: Bacteriostatic activity against Staphylococcus aureus ATCC 25923 at MIC between 5 to 24 hrs; assay type: functional, organism-based
How it was run: (§4)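 Extracellular broth time- and concentration-kill test. The inoculum was ~10⁶ CFU/ml, exposed to a wide range of DCX concentrations, with CFU counted after 5 and 24 h. The read-out was Δlog CFU/ml versus time zero (mean ± SD, n = 3). A sigmoidal fit with slope 1 gave Emax and EC50. Cstatic was read by graphical interpolation as the concentration giving no change from the inoculum.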

Staphylococcus aureus [7] = assay: Antimicrobial activity against Staphylococcus aureus E19977 infected in human THP1 cells assessed as log reduction in bacterial count at MIC after 24 hrs by time-kill assay; assay type: functional, THP-1
How it was run: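 Intracellular model in THP-1 macrophages: opsonized S. aureus was added at 4 bacteria per macrophage for 45 min. Non-phagocytized bacteria were removed by washing and brief PBS incubation with gentamicin (50 mg/liter). Cells were then incubated up to 24 h with a wide range of extracellular dicloxacillin concentrations. Result is change in log₁₀ CFU per mg cell protein from time zero. n = 3.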

Staphylococcus aureus [8] = assay: Bactericidal activity against Staphylococcus aureus E19977 assessed as log change in bacterial count after 24 hrs; assay type: functional; how it was run: as §4
Staphylococcus aureus [9] = assay: Bactericidal activity against Staphylococcus aureus ATCC 25923 infected in human THP-1 cells assessed as log change in bacterial count after 24 hrs; assay type: functional; how it was run: as §2
[10] = AUC (24 hrs) in NMRI mouse at 30 mg/kg, sc; assay type: ADME, organism-based; set-up: time < 24 hr, dose 30 mg/kg, route subcutaneous; conditions: plasma
How it was run: (§5)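 Single subcutaneous DCX doses given to NMRI mice. Blood was collected into EDTA tubes, and plasma drug was assayed by microbiological bioassay with S. lutea ATCC 9391 (detection limit 1.5 mg/liter, linear to 100 mg/liter). Values came from noncompartmental analysis. Terminal half-life was fitted monoexponentially to the last four time points. AUC24 combined the trapezoidal rule over mean points with exact integration of the fitted curve extrapolated to 24 h.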

[11] = Half-life in NMRI mouse at 30 mg/kg, sc; assay type: ADME, organism-based; set-up: dose 30 mg/kg, route subcutaneous; conditions: in vivo; how it was run: as §5
[12] = Ratio of fAUC (24 hrs) in NMRI mouse at 30 mg/kg administered every 2 hrs to MIC for Staphylococcus aureus E19977; assay type: functional
How it was run: (§6)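 Modeled free AUC over 24 h divided by the MIC, not measured directly. Single subcutaneous DCX doses were given to NMRI mice, and plasma was assayed by S. lutea bioassay. Noncompartmental analysis used trapezoidal mean points plus a fitted monoexponential extrapolated to 24 h. Free fraction came from a square-root fit to plasma ultrafiltration binding (10–400 mg/liter spike, 1 h, 37°C). The MIC was measured by broth microdilution at pH 7.4.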

[13] = Ratio of fAUC (24 hrs) in NMRI mouse at 240 mg/kg administered every 6 hrs to MIC for Staphylococcus aureus E19977; assay type: functional; how it was run: as §6
[14] = Ratio of fAUC (24 hrs) in NMRI mouse at 300 mg/kg administered every 12 hrs to MIC for Staphylococcus aureus E19977; assay type: functional; how it was run: as §6
[15] = Ratio of fCmax in NMRI mouse at 76 mg/kg administered every 2 hrs to MIC for Staphylococcus aureus E19977; assay type: functional
How it was run: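 Free Cmax/MIC was modelled, not measured. Single-dose subcutaneous plasma curves from NMRI mice were projected to the multiple-dose regimens. Free fraction came from a square-root fit of unbound fraction versus total concentration. Binding was measured by ultrafiltration of mouse plasma spiked with 10–400 mg/liter and held 1 h at 37°C. MIC was for strain E19977.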

Mus musculus [16] = organism: Mus musculus; assay: Protein binding in NMRI mouse at 60 mg/l by ultrafiltration; assay type: ADME, organism-based; conditions: in vivo
How it was run: (§7)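 Plasma binding was measured by ultrafiltration. EDTA blood from healthy mice, or from NMRI mice infected intraperitoneally for 6 h with E19977, was spiked with DCX at 10–400 mg/liter, with PBS controls. Samples were held 1 h at 37°C, then centrifuged through 30-kDa filters at 3,000 × g for 8 min at 37°C. Total and filtrate drug were measured by S. lutea bioassay.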

Mus musculus [17] = organism: Mus musculus; assay: Protein binding in NMRI mouse infected with Staphylococcus aureus E19977 at 270 mg/l by ultrafiltration; assay type: ADME, organism-based; conditions: in vivo; how it was run: as §7
[18] = fT>MIC in Staphylococcus aureus E19977 infected NMRI mouse at 120 mg/kg administered every 3 hrs; assay type: functional; how it was run: as §1
[19] = fT>MIC in Staphylococcus aureus E19977 infected NMRI mouse at 160 mg/kg administered every 3 hrs; assay type: functional; how it was run: as §1
[20] = fT>MIC in Staphylococcus aureus E19977 infected NMRI mouse at 200 mg/kg administered every 4 hrs; assay type: functional; how it was run: as §1
Staphylococcus aureus [21] = assay: Bacteriostatic activity against Staphylococcus aureus ATCC 25923 infected in human THP-1 cells at compound MIC after 24 hrs; assay type: functional, organism-based; how it was run: as §2
[22] = fT>MIC in Staphylococcus aureus E19977 infected NMRI mouse at 80 mg/kg administered every 3 hrs
Staphylococcus aureus [23] = assay: Antimicrobial activity against Staphylococcus aureus ATCC 25923 by broth microdilution method at pH 5.4
[24] = Ratio of fCmax in NMRI mouse at 340 mg/kg administered every 24 hrs to MIC for Staphylococcus aureus E19977
[25] = Ratio of fAUC (24 hrs) in NMRI mouse at 340 mg/kg administered every 24 hrs to MIC for Staphylococcus aureus E19977

fT>MIC [1]: 25% | AUC at 24 h [10]: 21400 ng·h/mL | half-life [11]: 19 min | fAUC/MIC [12]: 39.32 h | fAUC/MIC [13]: 572.83 h | fAUC/MIC [14]: 439.15 h | Activity (Mus musculus [16]): 89.5% | Activity (Mus musculus [17]): 80.7% | fT>MIC [18]: 75.56% | fT>MIC [19]: 96.11% | fT>MIC [20]: 86.25% | fT>MIC [22]: 66.67% | MIC (Staphylococcus aureus [23]): 0.031 µg/mL (≈ 0.0659 µM) | fAUC/MIC [25]: 259.37 h
SMILES: Cc1onc(-c2c(Cl)cccc2Cl)c1C(=O)N[C@@H]1C(=O)N2[C@@H]1SC(C)(C)[C@@H]2C(=O)O [DICLOXACILLIN]
Activity (Staphylococcus aureus [2]): 0.11 mg/L | Activity (Staphylococcus aureus [3]): Active | FC (Staphylococcus aureus [4]): 3 | FC (Staphylococcus aureus [5]): <1 | Activity (Staphylococcus aureus [6]): Active | FC (Staphylococcus aureus [7]): 1 | Emax (Staphylococcus aureus [8]): -3.81 deltalog10CFU/ml | Emax (Staphylococcus aureus [9]): -1.19 deltalog10CFU/ml | Ratio [15]: 28.18 | Activity (Staphylococcus aureus [21]): Active | Ratio [24]: 233.35
